Source: ChEMBL document CHEMBL4715736, “Identification of anticancer agents based on the thieno[2,3-b]pyridine and 1H-pyrazole molecular scaffolds” (2016)

Legend:
Format in all cases: functional
[1] = test system: NCI/ADR-RES; assay: Growth inhibition of human NCI/ADR-RES cells assessed as cell growth at 0.1 uM incubated for 48 hrs by sulforhodamine B assay relative to control; conditions: read-out: Activity
[2] = test system: HL-60(TB); assay: Growth inhibition of human HL-60(TB) cells assessed as cell growth at 10 uM incubated for 48 hrs by sulforhodamine B assay relative to control; conditions: read-out: Activity
In short: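 Screened by the NCI Developmental Therapeutics Program on its panel of 60 human tumour cell lines. Compounds were first tested at a single 10 µM dose, and compounds active there went to dose-response curves. Growth is expressed relative to untreated control (100%). GI50 (50% of maximal proliferation inhibition) and TGI (total growth inhibition) were derived from the dose-response data.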

[3] = test system: SR; assay: Growth inhibition of human SR cells assessed as cell growth at 10 uM incubated for 48 hrs by sulforhodamine B assay relative to control; conditions: read-out: Activity
In short: (§1)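 Run by the NCI Developmental Therapeutics Program as part of its 60-line human tumour panel. Each compound tested at a single 10 µM dose. Growth expressed as % relative to untreated control cells (100%).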

[4] = test system: A549; assay: Growth inhibition of human A549/ATCC cells assessed as cell growth at 10 uM incubated for 48 hrs by sulforhodamine B assay relative to control; conditions: read-out: Activity
In short: (§2)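 NCI Developmental Therapeutics Program NCI60 panel. Compounds that were active in the 10 µM one-dose screen went on to dose–response testing. Growth at each concentration is expressed relative to untreated control (100%). GI50 (concentration giving 50% of maximal inhibition of proliferation) and TGI (concentration giving total growth inhibition) were derived from the curves.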

[5] = test system: HOP-62; assay: Growth inhibition of human HOP-62 cells assessed as cell growth at 10 uM incubated for 48 hrs by sulforhodamine B assay relative to control; conditions: read-out: Activity
In short: (§3)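 Submitted to the NCI Developmental Therapeutics Program for the NCI60 human tumour cell line panel. First screen at a single 10 µM concentration. Read-out is growth relative to untreated control cells set at 100%.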

[6] = test system: NCI-H23; assay: Growth inhibition of human NCI-H23 cells assessed as cell growth at 10 uM incubated for 48 hrs by sulforhodamine B assay relative to control; conditions: read-out: Activity; in short: as §3
[7] = test system: HCC 2998; assay: Growth inhibition of human HCC 2998 cells assessed as cell growth at 10 uM incubated for 48 hrs by sulforhodamine B assay relative to control; conditions: read-out: Activity; in short: as §2
[8] = test system: HCT-116; assay: Growth inhibition of human HCT-116 cells assessed as cell growth at 10 uM incubated for 48 hrs by sulforhodamine B assay relative to control; conditions: read-out: Activity; in short: as §3
[9] = test system: KM12; assay: Growth inhibition of human KM12 cells assessed as cell growth at 10 uM incubated for 48 hrs by sulforhodamine B assay relative to control; conditions: read-out: Activity; in short: as §3
[10] = test system: SF-295; assay: Growth inhibition of human SF-295 cells assessed as cell growth at 10 uM incubated for 48 hrs by sulforhodamine B assay relative to control; conditions: read-out: Activity; in short: as §1
[11] = test system: U-251; assay: Growth inhibition of human U-251 cells assessed as cell growth at 10 uM incubated for 48 hrs by sulforhodamine B assay relative to control; conditions: read-out: Activity; in short: as §1
[12] = test system: M14; assay: Growth inhibition of human M14 cells assessed as cell growth at 10 uM incubated for 48 hrs by sulforhodamine B assay relative to control; conditions: read-out: Activity; in short: as §3
[13] = test system: SK-MEL-28; assay: Growth inhibition of human SK-MEL-28 cells assessed as cell growth at 10 uM incubated for 48 hrs by sulforhodamine B assay relative to control; conditions: read-out: Activity; in short: as §1
[14] = test system: 786-0; assay: Growth inhibition of human 786-0 cells assessed as cell growth at 10 uM incubated for 48 hrs by sulforhodamine B assay relative to control; conditions: read-out: Activity; in short: as §2
[15] = test system: ACHN; assay: Growth inhibition of human ACHN cells assessed as cell growth at 10 uM incubated for 48 hrs by sulforhodamine B assay relative to control; conditions: read-out: Activity
In short: (§4)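 NCI Developmental Therapeutics Program NCI60 human tumour cell line panel, one-dose primary screen with every compound at 10 µM. Growth is expressed as % of untreated control cells (100%).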

[16] = test system: CAKI-1; assay: Growth inhibition of human CAKI-1 cells assessed as cell growth at 10 uM incubated for 48 hrs by sulforhodamine B assay relative to control; conditions: read-out: Activity; in short: as §2
[17] = test system: DU-145; assay: Growth inhibition of human DU-145 cells assessed as cell growth at 10 uM incubated for 48 hrs by sulforhodamine B assay relative to control; conditions: read-out: Activity; in short: as §2
[18] = test system: MDA-MB-468; assay: Growth inhibition of human MDA-MB-468 cells assessed as cell growth at 10 uM incubated for 48 hrs by sulforhodamine B assay relative to control; conditions: read-out: Activity; in short: as §3
[19] = test system: UO-31; assay: Growth inhibition of human UO-31 cells assessed as cell growth at 100 uM incubated for 48 hrs by sulforhodamine B assay relative to control; conditions: read-out: Activity
[20] = test system: COLO 205; assay: Growth inhibition of human COLO 205 cells incubated for 48 hrs by sulforhodamine B assay; in short: as §2
[21] = test system: HCT-15; assay: Growth inhibition of human HCT-15 cells incubated for 48 hrs by sulforhodamine B assay
In short: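 NCI60 panel at the NCI Developmental Therapeutics Program. Only compounds active in the 10 µM screen went to dose-response testing. GI50, the concentration giving 50% of maximal inhibition of proliferation, and TGI, the concentration giving total growth inhibition, were derived from the dose-response curves.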

[22] = test system: SF-295; assay: Growth inhibition of human SF-295 cells incubated for 48 hrs by sulforhodamine B assay
In short: (§5)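 NCI DTP 60-line human tumour panel. Dose-response curves were run only for ligands active in the initial 10 µM screen. GI50 (concentration giving 50% of maximal inhibition of proliferation) and TGI (concentration giving total growth inhibition) were derived from these curves.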

[23] = test system: OVCAR-4; assay: Growth inhibition of human OVCAR-4 cells incubated for 48 hrs by sulforhodamine B assay; conditions: for CC50: read-out: LC50 (the source's name); in short: as §5
[24] = test system: SK-MEL-2; assay: Growth inhibition of human SK-MEL-2 cells assessed as cell growth at 1 uM incubated for 48 hrs by sulforhodamine B assay relative to control; conditions: read-out: Activity
[25] = test system: NCI-H522; assay: Growth inhibition of human NCI-H522 cells assessed as cell growth at 10 uM incubated for 48 hrs by sulforhodamine B assay relative to control; conditions: read-out: Activity; in short: as §3
[26] = test system: HT-29; assay: Growth inhibition of human HT-29 cells assessed as cell growth at 10 uM incubated for 48 hrs by sulforhodamine B assay relative to control; conditions: read-out: Activity; in short: as §3
[27] = test system: SK-MEL-2; assay: Growth inhibition of human SK-MEL-2 cells assessed as cell growth at 10 uM incubated for 48 hrs by sulforhodamine B assay relative to control; conditions: read-out: Activity; in short: as §1
[28] = test system: SK-OV-3; assay: Growth inhibition of human SK-OV-3 cells assessed as cell growth at 10 uM incubated for 48 hrs by sulforhodamine B assay relative to control; conditions: read-out: Activity; in short: as §1
[29] = test system: TK-10; assay: Growth inhibition of human TK-10 cells assessed as cell growth at 10 uM incubated for 48 hrs by sulforhodamine B assay relative to control; conditions: read-out: Activity; in short: as §1
[30] = test system: BT-549; assay: Growth inhibition of human BT-549 cells assessed as cell growth at 10 uM incubated for 48 hrs by sulforhodamine B assay relative to control; conditions: read-out: Activity; in short: as §4

SMILES | growth at 0.1 µM [1] [%] | growth at 10 µM [4] [%] | growth at 10 µM [5] [%] | growth at 10 µM [6] [%] | growth at 10 µM [7] [%] | growth at 10 µM [8] [%] | growth at 10 µM [9] [%] | growth at 10 µM [10] [%] | growth at 10 µM [11] [%] | growth at 10 µM [12] [%] | growth at 10 µM [13] [%] | growth at 10 µM [14] [%] | growth at 10 µM [15] [%] | growth at 10 µM [16] [%] | growth at 10 µM [17] [%] | growth at 100 µM [19] [%] | GI50 [20] [µM] | GI50 [21] [µM] | LC50 [21] [µM] | TGI [21] [µM] | also measured
CCc1cccc(C)c1NC(=O)c1sc2nc3c(cc2c1N)C(=O)CCC3 | 99 | 22.9 | 23.3 | 32 | 10.2 | 17 | 14 | 2 | 2.81 | 7 | 39 | 28 | 22 | 38 | 14.2 | 12 | 0.278 | 0.471 | > 100 | > 100 | growth at 10 µM [2]: -30%; growth at 10 µM [3]: 2.24%; growth at 10 µM [18]: 9%; GI50 [22]: 0.276 µM; LC50 (concentration killing 50% of cells) [22]: > 100 µM; TGI [22]: > 100 µM; GI50 [23]: 0.01 µM; TGI [23]: > 100 µM; CC50 [23]: > 100 µM
Cc1cc(C)c(NC(=O)c2sc3nc4c(cc3c2N)CN(Cc2ccccc2)CC4)c(C)c1 | 100 | 25 | 46 | 27 | 30 | 16 | 15 | 8 | 26 | 17 | 46 | 23 | 40 | 18 | -12 | -1 | 2.98 | 2.12 | > 100 | > 100 | growth at 1 µM [24]: 96%; growth at 10 µM [25]: -13%; growth at 10 µM [26]: 3%; growth at 10 µM [27]: 34%; growth at 10 µM [28]: 36%; growth at 10 µM [29]: 31%; growth at 10 µM [30]: 30%; growth at 10 µM [18]: 10%; LC50 (concentration killing 50% of cells) [20]: 68.8 µM; TGI [20]: 10.1 µM; GI50 [22]: 1.89 µM; LC50 (concentration killing 50% of cells) [22]: > 100 µM; TGI [22]: 64.7 µM; GI50 [23]: 6.72 µM; TGI [23]: > 100 µM; CC50 [23]: > 100 µM
Cc1cccc(NC(=O)c2sc3nc4c(cc3c2N)C(=O)CCC4)c1 | 69 | 23 | 8 | 28 | 25 | 20 | 13 | 7 | 6 | 4 | 34 | 15 | 25 | 26 | 6 | -23 | 0.197 | 0.27 | > 100 | > 100 | growth at 1 µM [24]: 17%; growth at 10 µM [25]: -22%; growth at 10 µM [26]: -1%; growth at 10 µM [27]: 13%; growth at 10 µM [28]: 3%; growth at 10 µM [29]: 57%; growth at 10 µM [30]: 32%; LC50 (concentration killing 50% of cells) [20]: > 100 µM; TGI [20]: ≥ 100 µM; GI50 [22]: 0.175 µM; LC50 (concentration killing 50% of cells) [22]: > 100 µM; TGI [22]: ≥ 100 µM; TGI [23]: ≥ 100 µM; CC50 [23]: > 100 µM
Nc1c(C(=O)Nc2ccccc2)sc2nc3c(cc12)CN(Cc1ccccc1)CC3 | 101 | 55 | 26 | 63 | 76 | 51 | 60 | 36 | 56 | 64 | 63 | 54 | 37 | 56 | 57 | 32 | 24 | 24.7 | > 100 | > 100 | growth at 1 µM [24]: 101%; growth at 10 µM [3]: 54%; growth at 10 µM [25]: 70%; growth at 10 µM [26]: 77%; growth at 10 µM [27]: 70%; growth at 10 µM [28]: 12%; growth at 10 µM [29]: 19%; growth at 10 µM [30]: 65%; growth at 10 µM [18]: 58%; LC50 (concentration killing 50% of cells) [20]: > 100 µM; TGI [20]: > 100 µM; GI50 [22]: 5.45 µM; LC50 (concentration killing 50% of cells) [22]: > 100 µM; TGI [22]: > 100 µM; GI50 [23]: 1.97 µM; TGI [23]: 23.1 µM; CC50 [23]: > 100 µM
COc1cccc(NC(=O)c2sc3nc4c(cc3c2N)CN(Cc2ccccc2)CC4)c1 | 97 | 22 | -17 | 43 | 49 | 23 | 57 | 21 | 21 | 56 | 27 | 22 | 14 | 53 | 32 | -23 | 7.55 | 0.93 | > 100 | > 100 | growth at 1 µM [24]: 77%; growth at 10 µM [3]: 40%; growth at 10 µM [25]: 61%; growth at 10 µM [26]: 16%; growth at 10 µM [27]: 51%; growth at 10 µM [28]: 11%; growth at 10 µM [29]: 28%; growth at 10 µM [30]: 23%; growth at 10 µM [18]: 30%; LC50 (concentration killing 50% of cells) [20]: > 100 µM; TGI [20]: 54.5 µM; GI50 [22]: 3.05 µM; LC50 (concentration killing 50% of cells) [22]: 94.3 µM; TGI [22]: 19.4 µM; GI50 [23]: 2.68 µM; TGI [23]: 19.7 µM; CC50 [23]: > 100 µM
